Laboratory results from ChEMBL document CHEMBL5724801, “EUbOPEN Chemogenomics Library - Multiplex” (2024).
“And” between values parts separate entries of the source, which are not always exact repeats. Equal values may be shown once.

Tested on: U2OS
Experiment: Multiplex assay against U2OS
Format: toxicity, cell-based
Conditions: human
Procedure, shortened: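 Hoechst33342, BioTracker Green Microtubule Cytoskeleton Dye, MitoTracker Red and Annexin V Alexa Fluor 680 were added to live cells at seeding, and imaging on a CQ1 microscope at 37°C and 5% CO2 followed compound addition. Gating by CellPathfinder machine learning separated cells into Hoechst high-intensity objects or normal cells, then normal cells into healthy, pyknosed or fragmented nuclei, then pyknosed cells into mitotic or apoptotic. Per cents of healthy-nucleus cells are reported for the tubulin, mitochondrial-mass and membrane-permeability phenotypes.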

[1] = 12 h, 1 µM, compound concentration 1 uM
[2] = 12 h, 10 µM, compound concentration 10 uM
[3] = 24 h, 1 µM, compound concentration 1 uM
[4] = 24 h, 10 µM, compound concentration 10 uM
[5] = 48 h, 1 µM, compound concentration 1 uM
[6] = 48 h, 10 µM, compound concentration 10 uM

In the case of `CC(F)(F)CN1CCOc2c(nn(-c3ccccc3Cl)c2-c2ccc(Cl)cc2)C1=O`, the “Population Apoptotic (%)” value [1] was 81% and 100%, the “Population Healthy Nuclei (%)” value [1] was 53% and 71% and the “Population Hoechst High Intensity Objects (%)” value [1] was 2% and 0%. For the same compound, the “Population Membrane Permeable-Phenotype (%)” value [1] was 3%, the “Population Mitotic Cells (%)” value [1] was 18% and 0% and the “Population Normal (%)” value [1] was 97% and 99%. The “Population Tubulin-Different-Phenotype (%)” value [1] was 8% and 4%, the “Total Cell Count” value [1] was 219 and 121 and the “Population Apoptotic (%)” value [2] was 83% and 60%. For the same compound, the “Population Healthy Nuclei (%)” value [2] was 62% and 71%, the “Population Hoechst High Intensity Objects (%)” value [2] was 1% and the “Population Membrane Permeable-Phenotype (%)” value [2] was 10%. The “Population Mitotic Cells (%)” value [2] was 16% and 40%, the “Population Normal (%)” value [2] was 98% and the “Population Tubulin-Different-Phenotype (%)” value [2] was 14% and 5%. For the same compound, the “Total Cell Count” value [2] was 216 and 130, the “Population Apoptotic (%)” value [3] was 95% and 90% and the “Population Healthy Nuclei (%)” value [3] was 55% and 71%. For the same compound, the “Population Hoechst High Intensity Objects (%)” value [3] was 4% and 1%, the “Population Membrane Permeable-Phenotype (%)” value [3] was 9% and the “Population Mitotic Cells (%)” value [3] was 4% and 10%. The “Population Normal (%)” value [3] was 95% and 98%, the “Population Tubulin-Different-Phenotype (%)” value [3] was 6% and 13% and the “Total Cell Count” value [3] was 246 and 155. The “Population Apoptotic (%)” value [4] was 70% and 80%, the “Population Healthy Nuclei (%)” value [4] was 63% and 77% and the “Population Hoechst High Intensity Objects (%)” value [4] was 1%. The “Population Mitotic Cells (%)” value [4] was 29% and 20%, the “Population Normal (%)” value [4] was 98% and the “Population Tubulin-Different-Phenotype (%)” value [4] was 7% and 5%. The “Total Cell Count” value [4] was 248 and 154, the “Population Apoptotic (%)” value [5] was 94% and 89% and the “Population Healthy Nuclei (%)” value [5] was 66% and 69%. The “Population Hoechst High Intensity Objects (%)” value [5] was 4% and 1%, the “Population Membrane Permeable-Phenotype (%)” value [5] was 6% and 7% and the “Population Mitotic Cells (%)” value [5] was 5% and 10%. For the same compound, the “Population Normal (%)” value [5] was 95% and 98%, the “Population Tubulin-Different-Phenotype (%)” value [5] was 3% and 6% and the “Total Cell Count” value [5] was 333 and 203. The “Population Apoptotic (%)” value [6] was 96% and 88%, the “Population Healthy Nuclei (%)” value [6] was 68% and 72% and the “Population Hoechst High Intensity Objects (%)” value [6] was 1% and 4%. The “Population Membrane Permeable-Phenotype (%)” value [6] was 8%, the “Population Mitotic Cells (%)” value [6] was 3% and 11% and the “Population Normal (%)” value [6] was 98% and 95%. The “Population Tubulin-Different-Phenotype (%)” value [6] was 6% and 4% and the “Total Cell Count” value [6] was 322 and 204.

For `COc1ccc2nc3ccc(OC)cc3c(SCCCN)c2c1.Cl`, the “Population Apoptotic (%)” value [1] was 33.33% and 48.15%, the “Population Fragmented Nuclei (%)” value [1] was 5.01% and 5.7% and the “Population Healthy Nuclei (%)” value [1] was 88.22% and 80.31%. For the same compound, the “Population Hoechst High Intensity Objects (%)” value [1] was 0%, the “Population Membrane Permeable-Phenotype (%)” value [1] was 0.85% and 1.94% and the “Population Mitochondria Different-Phenotype (%)” value [1] was 0% and 12.26%. For the same compound, the “Population Mitotic Cells (%)” value [1] was 66.67% and 51.85%, the “Population Normal (%)” value [1] was 100% and the “Population Pyknosed Nuclei (%)” value [1] was 6.77% and 13.99%. For the same compound, the “Population Tubulin-Different-Phenotype (%)” value [1] was 1.14% and 0%, the “Total Cell Count” value [1] was 399 and 193 and the “Population Apoptotic (%)” value [2] was 50% and 100%. For the same compound, the “Population Fragmented Nuclei (%)” value [2] was 77.73% and 91.54%, the “Population Healthy Nuclei (%)” value [2] was 21.48% and 8.25% and the “Population Hoechst High Intensity Objects (%)” value [2] was 8.43% and 7.62%. The “Population Normal (%)” value [2] was 91.57% and 92.38%, the “Population Pyknosed Nuclei (%)” value [2] was 0.79% and 0.21% and the “Population Tubulin-Different-Phenotype (%)” value [2] was 28.57% and 40.17%. For the same compound, the “Total Cell Count” value [2] was 1388 and 1535, the “Population Apoptotic (%)” value [3] was 29.73% and 51.52% and the “Population Fragmented Nuclei (%)” value [3] was 3.05% and 1.4%. For the same compound, the “Population Healthy Nuclei (%)” value [3] was 89.9% and 83.18%, the “Population Hoechst High Intensity Objects (%)” value [3] was 0% and the “Population Membrane Permeable-Phenotype (%)” value [3] was 0.85% and 2.81%. For the same compound, the “Population Mitochondria Different-Phenotype (%)” value [3] was 0% and 7.3%, the “Population Mitotic Cells (%)” value [3] was 70.27% and 48.48% and the “Population Normal (%)” value [3] was 100%. For the same compound, the “Population Pyknosed Nuclei (%)” value [3] was 7.05% and 15.42%, the “Population Tubulin-Different-Phenotype (%)” value [3] was 1.06% and 1.69% and the “Total Cell Count” value [3] was 525 and 214. For the same compound, the “Population Apoptotic (%)” value [4] was 50% and 78.57%, the “Population Fragmented Nuclei (%)” value [4] was 75.02% and 91.84% and the “Population Hoechst High Intensity Objects (%)” value [4] was 12.85% and 7.48%. The “Population Mitotic Cells (%)” value [4] was 50% and 21.43%, the “Population Normal (%)” value [4] was 87.15% and 92.52% and the “Population Pyknosed Nuclei (%)” value [4] was 0.64% and 0.94%. For the same compound, the “Population Tubulin-Different-Phenotype (%)” value [4] was 6.62% and 18.52%, the “Total Cell Count” value [4] was 1424 and 1617 and the “Population Apoptotic (%)” value [5] was 46.15% and 46.51%. The “Population Fragmented Nuclei (%)” value [5] was 3.96% and 4.36%, the “Population Healthy Nuclei (%)” value [5] was 90.62% and 82.24% and the “Population Hoechst High Intensity Objects (%)” value [5] was 0%. For the same compound, the “Population Membrane Permeable-Phenotype (%)” value [5] was 1.03% and 0.76%, the “Population Mitochondria Different-Phenotype (%)” value [5] was 0% and 2.65% and the “Population Mitotic Cells (%)” value [5] was 53.85% and 53.49%. The “Population Normal (%)” value [5] was 100%, the “Population Pyknosed Nuclei (%)” value [5] was 5.42% and 13.4% and the “Population Tubulin-Different-Phenotype (%)” value [5] was 0.8% and 1.52%. The “Total Cell Count” value [5] was 960 and 321, the “Population Apoptotic (%)” value [6] was 45% and 53.85% and the “Population Fragmented Nuclei (%)” value [6] was 69.73% and 94.1%. For the same compound, the “Population Hoechst High Intensity Objects (%)” value [6] was 23.54% and 11.4%, the “Population Mitotic Cells (%)” value [6] was 55% and 46.15% and the “Population Normal (%)” value [6] was 76.46% and 88.6%. The “Population Pyknosed Nuclei (%)” value [6] was 2.07% and 0.82%, the “Population Tubulin-Different-Phenotype (%)” value [6] was 6.23% and 18.52% and the “Total Cell Count” value [6] was 1266 and 1798.
